In ChEMBL document CHEMBL5331127, “Discovery of ARD-2051 as a Potent and Orally Efficacious Proteolysis Targeting Chimera (PROTAC) Degrader of Androgen Receptor for the Treatment of Advanced Prostate Cancer” (J Med Chem, 2023):

Each compound was assayed against T1, Androgen receptor (Homo sapiens) (UniProt P10275) (assay: Induction of androgen receptor degradation in human VCaP cells at 0.01 uM after 24 hrs by Western blotting analysis relative to control).
T1 sequence (whole entry): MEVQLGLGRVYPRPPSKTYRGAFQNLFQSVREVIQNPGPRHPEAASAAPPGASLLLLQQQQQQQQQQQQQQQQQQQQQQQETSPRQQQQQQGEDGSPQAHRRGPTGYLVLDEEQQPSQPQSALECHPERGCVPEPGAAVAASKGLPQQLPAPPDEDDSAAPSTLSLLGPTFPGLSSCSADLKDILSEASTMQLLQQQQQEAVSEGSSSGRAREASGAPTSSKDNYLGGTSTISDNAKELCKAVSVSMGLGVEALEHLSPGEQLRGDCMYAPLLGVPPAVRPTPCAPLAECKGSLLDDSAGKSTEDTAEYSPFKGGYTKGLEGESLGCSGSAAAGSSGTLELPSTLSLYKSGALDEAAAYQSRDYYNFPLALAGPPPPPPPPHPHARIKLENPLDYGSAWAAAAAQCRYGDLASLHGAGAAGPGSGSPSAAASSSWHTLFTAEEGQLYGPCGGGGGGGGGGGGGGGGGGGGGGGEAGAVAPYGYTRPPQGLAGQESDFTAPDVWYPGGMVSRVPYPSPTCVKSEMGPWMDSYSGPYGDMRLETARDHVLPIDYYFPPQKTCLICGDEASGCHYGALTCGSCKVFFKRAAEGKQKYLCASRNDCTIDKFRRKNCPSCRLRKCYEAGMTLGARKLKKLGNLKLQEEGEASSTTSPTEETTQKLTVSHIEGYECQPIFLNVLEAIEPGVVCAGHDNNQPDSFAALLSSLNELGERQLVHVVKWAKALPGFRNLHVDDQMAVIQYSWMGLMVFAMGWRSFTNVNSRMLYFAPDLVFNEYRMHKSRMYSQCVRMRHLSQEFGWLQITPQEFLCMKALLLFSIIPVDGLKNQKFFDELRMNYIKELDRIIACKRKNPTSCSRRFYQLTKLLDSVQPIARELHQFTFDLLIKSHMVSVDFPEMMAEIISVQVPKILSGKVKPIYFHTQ
Format: cell-based
Summary of the method: (§1)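 VCaP cells treated for 24 h at 10, 100 or 1000 nM. AR protein measured by Western blotting.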
For `C[C@H]1CC2(CCN(c3ccc(C(=O)N4CCC(CN5CCN(c6ccc7c(c6)C(=O)N(C6CCC(=O)NC6=O)C7=O)CC5)CC4)cc3)CC2)CN1c1ccc(C#N)c(Cl)c1` (some centres not stated), the Activity was 81%. Compound `N#Cc1ccc(N2CCC3(CCN(c4ccc(C(=O)N5CCC(N6CCN(c7ccc8c(c7)C(=O)N(C7CCC(=O)NC7=O)C8=O)CC6)CC5)cc4)CC3)C2)cc1Cl` (configuration not stated) has an Activity of 37%. In the case of `C[C@H]1CC2(CCN(c3ccc(C(=O)N4CCN(C5CN(c6ccc7c(c6)C(=O)N(C6CCC(=O)NC6=O)C7=O)C5)CC4)cc3)CC2)CN1c1ccc(C#N)c(C(F)F)c1` (some centres not stated), the Activity is reported as > 90%. `N#Cc1ccc(N2CCC3(CCN(c4ccc(C(=O)N5CC6CC(C5)CN(C5CCN(c7ccc8c(c7)C(=O)N(C7CCC(=O)NC7=O)C8=O)CC5)C6)cc4)CC3)C2)cc1Cl` (configuration not stated) gave an Activity of 23%. In the case of `N#Cc1ccc(N2CCC3(CCN(c4ccc(C(=O)N5CCCN(C6CN(c7ccc8c(c7)C(=O)N(C7CCC(=O)NC7=O)C8=O)C6)CC5)cc4)CC3)C2)cc1Cl` (configuration not stated), the Activity is reported as 39%. `C[C@H]1CC2(CCN(c3ccc(C(=O)N4CC(N5CCN(c6ccc7c(c6)C(=O)N(C6CCC(=O)NC6=O)C7=O)CC5)C4)cc3)CC2)CN1c1ccc(C#N)c(Cl)c1` (some centres not stated) was tested, and the Activity was > 90%. In the case of `C[C@H]1CC2(CCN(c3ccc(C(=O)N4CCN(CC5CCN(c6ccc7c(c6)C(=O)N(C6CCC(=O)NC6=O)C7=O)CC5)CC4)cc3)CC2)CN1c1ccc(C#N)c(Cl)c1` (some centres not stated), the Activity is reported as > 90%. With `N#Cc1ccc(N2CCC3(CCN(c4ccc(C(=O)N5CCN(C6CN(c7ccc8c(c7)C(=O)N(C7CCC(=O)NC7=O)C8=O)C6)CC5)cc4)CC3)C2)cc1Cl` (configuration not stated) the Activity was 78%. `C[C@H]1CC2(CCN(c3ccc(C(=O)N4C[C@H]5C[C@@H]4CN5C4CN(c5ccc6c(c5)C(=O)N(C5CCC(=O)NC5=O)C6=O)C4)cc3)CC2)CN1c1ccc(C#N)c(Cl)c1` (some centres not stated) showed an Activity of 54%. For `C[C@H]1CC2(CCN(c3ccc(C(=O)N4C[C@@H]5C[C@H]4CN5C4CN(c5ccc6c(c5)C(=O)N(C5CCC(=O)NC5=O)C6=O)C4)cc3)CC2)CN1c1ccc(C#N)c(Cl)c1` (some centres not stated), the Activity was > 90%. With `N#Cc1ccc(N2CCC3(CCN(c4ccc(C(=O)N5CC6(C5)CN(C5CN(c7ccc8c(c7)C(=O)N(C7CCC(=O)NC7=O)C8=O)C5)C6)cc4)CC3)C2)cc1Cl` (configuration not stated) the Activity was 22%. For `C[C@@H]1CC2(CCN(c3ccc(C(=O)N4CCN(C5CN(c6ccc7c(c6)C(=O)N(C6CCC(=O)NC6=O)C7=O)C5)CC4)cc3)CC2)CN1c1ccc(C#N)c(Cl)c1` (some centres not stated), the Activity was 66%. Work on `N#Cc1ccc(N2CCC3(CCN(c4ccc(C(=O)N5CCN(CC6CN(c7ccc8c(c7)C(=O)N(C7CCC(=O)NC7=O)C8=O)C6)CC5)cc4)CC3)C2)cc1Cl` (configuration not stated) yielded an Activity of 30%. For `N#Cc1ccc(N2CCC3(CCN(c4ccc(C(=O)N5CCN(C6CCN(c7ccc8c(c7)C(=O)N(C7CCC(=O)NC7=O)C8=O)CC6)CC5)cc4)CC3)C2)cc1Cl` (configuration not stated), the Activity was 24%.

The compounds below were run against T1, Androgen receptor (Homo sapiens) (assay: Induction of androgen receptor degradation in human VCaP cells at 0.1 uM after 24 hrs by Western blotting analysis relative to control).
Format: cell-based
Summary of the method: as §1
`C[C@H]1CC2(CCN(c3ccc(C(=O)N4CCC(CN5CCN(c6ccc7c(c6)C(=O)N(C6CCC(=O)NC6=O)C7=O)CC5)CC4)cc3)CC2)CN1c1ccc(C#N)c(Cl)c1` (some centres not stated) was tested, and the Activity was > 95%. Compound `N#Cc1ccc(N2CCC3(CCN(c4ccc(C(=O)N5CCC(N6CCN(c7ccc8c(c7)C(=O)N(C7CCC(=O)NC7=O)C8=O)CC6)CC5)cc4)CC3)C2)cc1Cl` (configuration not stated) has an Activity of 20%. `C[C@H]1CC2(CCN(c3ccc(C(=O)N4CCN(C5CN(c6ccc7c(c6)C(=O)N(C6CCC(=O)NC6=O)C7=O)C5)CC4)cc3)CC2)CN1c1ccc(C#N)c(C(F)F)c1` (some centres not stated) was tested, and the Activity was > 95%. In the case of `N#Cc1ccc(N2CCC3(CCN(c4ccc(C(=O)N5CC6CC(C5)CN(C5CCN(c7ccc8c(c7)C(=O)N(C7CCC(=O)NC7=O)C8=O)CC5)C6)cc4)CC3)C2)cc1Cl` (configuration not stated), the Activity is reported as 80%. In the case of `N#Cc1ccc(N2CCC3(CCN(c4ccc(C(=O)N5CCCN(C6CN(c7ccc8c(c7)C(=O)N(C7CCC(=O)NC7=O)C8=O)C6)CC5)cc4)CC3)C2)cc1Cl` (configuration not stated), the Activity is reported as 70%. In the case of `C[C@H]1CC2(CCN(c3ccc(C(=O)N4CC(N5CCN(c6ccc7c(c6)C(=O)N(C6CCC(=O)NC6=O)C7=O)CC5)C4)cc3)CC2)CN1c1ccc(C#N)c(Cl)c1` (some centres not stated), the Activity is reported as > 95%. With `C[C@H]1CC2(CCN(c3ccc(C(=O)N4CCN(CC5CCN(c6ccc7c(c6)C(=O)N(C6CCC(=O)NC6=O)C7=O)CC5)CC4)cc3)CC2)CN1c1ccc(C#N)c(Cl)c1` (some centres not stated) the Activity was > 95%. For `N#Cc1ccc(N2CCC3(CCN(c4ccc(C(=O)N5CCN(C6CN(c7ccc8c(c7)C(=O)N(C7CCC(=O)NC7=O)C8=O)C6)CC5)cc4)CC3)C2)cc1Cl` (configuration not stated), the Activity was > 95%. In the case of `C[C@H]1CC2(CCN(c3ccc(C(=O)N4C[C@H]5C[C@@H]4CN5C4CN(c5ccc6c(c5)C(=O)N(C5CCC(=O)NC5=O)C6=O)C4)cc3)CC2)CN1c1ccc(C#N)c(Cl)c1` (some centres not stated), the Activity is reported as 93%. For `C[C@H]1CC2(CCN(c3ccc(C(=O)N4C[C@@H]5C[C@H]4CN5C4CN(c5ccc6c(c5)C(=O)N(C5CCC(=O)NC5=O)C6=O)C4)cc3)CC2)CN1c1ccc(C#N)c(Cl)c1` (some centres not stated), the Activity was > 95%. For `N#Cc1ccc(N2CCC3(CCN(c4ccc(C(=O)N5CC6(C5)CN(C5CN(c7ccc8c(c7)C(=O)N(C7CCC(=O)NC7=O)C8=O)C5)C6)cc4)CC3)C2)cc1Cl` (configuration not stated), the Activity was 62%. `C[C@@H]1CC2(CCN(c3ccc(C(=O)N4CCN(C5CN(c6ccc7c(c6)C(=O)N(C6CCC(=O)NC6=O)C7=O)C5)CC4)cc3)CC2)CN1c1ccc(C#N)c(Cl)c1` (some centres not stated) was tested, and the Activity was 93%. Work on `N#Cc1ccc(N2CCC3(CCN(c4ccc(C(=O)N5CCN(CC6CN(c7ccc8c(c7)C(=O)N(C7CCC(=O)NC7=O)C8=O)C6)CC5)cc4)CC3)C2)cc1Cl` (configuration not stated) yielded an Activity of 81%. `N#Cc1ccc(N2CCC3(CCN(c4ccc(C(=O)N5CCN(C6CCN(c7ccc8c(c7)C(=O)N(C7CCC(=O)NC7=O)C8=O)CC6)CC5)cc4)CC3)C2)cc1Cl` (configuration not stated) was tested, and the Activity was 74%.

These compounds were tested against T1, Androgen receptor (Homo sapiens) (assay: Induction of androgen receptor degradation in human VCaP cells at 1 uM after 24 hrs by Western blotting analysis relative to control).
Format: cell-based
Summary of the method: as §1
`C[C@H]1CC2(CCN(c3ccc(C(=O)N4CCC(CN5CCN(c6ccc7c(c6)C(=O)N(C6CCC(=O)NC6=O)C7=O)CC5)CC4)cc3)CC2)CN1c1ccc(C#N)c(Cl)c1` (some centres not stated) was tested, and the Activity was > 95%. `N#Cc1ccc(N2CCC3(CCN(c4ccc(C(=O)N5CCC(N6CCN(c7ccc8c(c7)C(=O)N(C7CCC(=O)NC7=O)C8=O)CC6)CC5)cc4)CC3)C2)cc1Cl` (configuration not stated) was tested, and the Activity was > 95%. In the case of `C[C@H]1CC2(CCN(c3ccc(C(=O)N4CCN(C5CN(c6ccc7c(c6)C(=O)N(C6CCC(=O)NC6=O)C7=O)C5)CC4)cc3)CC2)CN1c1ccc(C#N)c(C(F)F)c1` (some centres not stated), the Activity is reported as > 95%. In the case of `N#Cc1ccc(N2CCC3(CCN(c4ccc(C(=O)N5CC6CC(C5)CN(C5CCN(c7ccc8c(c7)C(=O)N(C7CCC(=O)NC7=O)C8=O)CC5)C6)cc4)CC3)C2)cc1Cl` (configuration not stated), the Activity is reported as 90%. With `N#Cc1ccc(N2CCC3(CCN(c4ccc(C(=O)N5CCCN(C6CN(c7ccc8c(c7)C(=O)N(C7CCC(=O)NC7=O)C8=O)C6)CC5)cc4)CC3)C2)cc1Cl` (configuration not stated) the Activity was 87%. In the case of `C[C@H]1CC2(CCN(c3ccc(C(=O)N4CC(N5CCN(c6ccc7c(c6)C(=O)N(C6CCC(=O)NC6=O)C7=O)CC5)C4)cc3)CC2)CN1c1ccc(C#N)c(Cl)c1` (some centres not stated), the Activity is reported as > 95%. In the case of `C[C@H]1CC2(CCN(c3ccc(C(=O)N4CCN(CC5CCN(c6ccc7c(c6)C(=O)N(C6CCC(=O)NC6=O)C7=O)CC5)CC4)cc3)CC2)CN1c1ccc(C#N)c(Cl)c1` (some centres not stated), the Activity is reported as > 95%. With `N#Cc1ccc(N2CCC3(CCN(c4ccc(C(=O)N5CCN(C6CN(c7ccc8c(c7)C(=O)N(C7CCC(=O)NC7=O)C8=O)C6)CC5)cc4)CC3)C2)cc1Cl` (configuration not stated) the Activity was > 95%. Compound `C[C@H]1CC2(CCN(c3ccc(C(=O)N4C[C@H]5C[C@@H]4CN5C4CN(c5ccc6c(c5)C(=O)N(C5CCC(=O)NC5=O)C6=O)C4)cc3)CC2)CN1c1ccc(C#N)c(Cl)c1` (some centres not stated) has an Activity of 95%. With `C[C@H]1CC2(CCN(c3ccc(C(=O)N4C[C@@H]5C[C@H]4CN5C4CN(c5ccc6c(c5)C(=O)N(C5CCC(=O)NC5=O)C6=O)C4)cc3)CC2)CN1c1ccc(C#N)c(Cl)c1` (some centres not stated) the Activity was > 95%. `N#Cc1ccc(N2CCC3(CCN(c4ccc(C(=O)N5CC6(C5)CN(C5CN(c7ccc8c(c7)C(=O)N(C7CCC(=O)NC7=O)C8=O)C5)C6)cc4)CC3)C2)cc1Cl` (configuration not stated) was tested, and the Activity was 81%. With `C[C@@H]1CC2(CCN(c3ccc(C(=O)N4CCN(C5CN(c6ccc7c(c6)C(=O)N(C6CCC(=O)NC6=O)C7=O)C5)CC4)cc3)CC2)CN1c1ccc(C#N)c(Cl)c1` (some centres not stated) the Activity was > 95%. For `N#Cc1ccc(N2CCC3(CCN(c4ccc(C(=O)N5CCN(CC6CN(c7ccc8c(c7)C(=O)N(C7CCC(=O)NC7=O)C8=O)C6)CC5)cc4)CC3)C2)cc1Cl` (configuration not stated), the Activity was 85%. Work on `N#Cc1ccc(N2CCC3(CCN(c4ccc(C(=O)N5CCN(C6CCN(c7ccc8c(c7)C(=O)N(C7CCC(=O)NC7=O)C8=O)CC6)CC5)cc4)CC3)C2)cc1Cl` (configuration not stated) yielded an Activity of 95%.
